A short description of series [1]: Half life in human pooled liver microsomes at 1 uM incubated up to 120 mins in presence of NADPH by LC-MS analysis. The format is ADME, Microsome. A general note: Microsomes from liver hold many membrane-bound enzymes, among them those of drug oxidation.
The target of series [2] is T1, Apelin receptor (Homo sapiens, UniProt P35414).
T1 sequence (P35414 whole entry): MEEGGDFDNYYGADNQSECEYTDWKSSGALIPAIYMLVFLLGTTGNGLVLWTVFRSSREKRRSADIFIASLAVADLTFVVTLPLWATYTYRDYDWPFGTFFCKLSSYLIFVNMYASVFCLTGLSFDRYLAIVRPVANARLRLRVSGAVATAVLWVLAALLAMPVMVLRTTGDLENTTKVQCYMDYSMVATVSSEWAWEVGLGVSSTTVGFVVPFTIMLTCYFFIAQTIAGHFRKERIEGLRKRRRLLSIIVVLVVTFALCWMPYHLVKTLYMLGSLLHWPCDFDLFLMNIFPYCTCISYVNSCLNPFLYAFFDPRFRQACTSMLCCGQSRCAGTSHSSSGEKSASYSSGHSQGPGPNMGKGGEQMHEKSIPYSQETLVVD
As to the kind of experiment: Agonist activity at human APJ receptor expressed in CHO cells assessed as inhibition of forskolin-induced cAMP accumulation measured after 30 mins by TR-FRET assay. (In general: Cyclic AMP is a second messenger, typically raised through Gs and lowered through Gi signalling.)

Series [3] in a line: Intrinsic clearance in human pooled liver microsomes at 1 uM incubated up to 120 mins in presence of NADPH by LC-MS analysis. The format is ADME, Microsome. The conditions noted are these: read-out: CLH.
In series [4] the target is T1, Apelin receptor. As to the kind of experiment: Agonist activity at human AGTRL1 expressed in CHO-K1 cells assessed as induction of beta-arrestin 2 recruitment incubated for 90 mins by PathHunter assay. The format is functional, cell-based. For orientation: Activated receptors often draw arrestin, which recruitment assays turn into a signal.
Series [5] concerns the target T2, Apelin receptor (Mus musculus, UniProt Q9WV08).
T2 sequence (Q9WV08 whole entry): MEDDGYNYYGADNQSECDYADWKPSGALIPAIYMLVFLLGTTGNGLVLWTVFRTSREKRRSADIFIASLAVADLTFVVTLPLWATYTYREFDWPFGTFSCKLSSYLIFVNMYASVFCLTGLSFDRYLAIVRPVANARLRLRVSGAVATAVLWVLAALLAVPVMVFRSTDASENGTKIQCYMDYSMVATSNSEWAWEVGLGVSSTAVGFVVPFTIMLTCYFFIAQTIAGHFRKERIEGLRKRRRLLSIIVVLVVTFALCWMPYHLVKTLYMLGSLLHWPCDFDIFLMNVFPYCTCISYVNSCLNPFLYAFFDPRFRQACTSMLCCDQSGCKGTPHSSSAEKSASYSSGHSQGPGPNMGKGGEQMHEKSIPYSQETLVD
The experiment in a line: Agonist activity at Galphaq16-fused mouse APJ receptor expressed in CHO cells assessed as stimulation of Ca2+ mobilization incubated for 1 hr by Calcium 5-dye based fluorescence based assay. The series is classed as cell-based. The procedure, abridged:
(§1)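 CHO cells stably co-expressing Gαq16 with mouse APJ or human AGTR1; 20,000 hAGTR1 cells per well, plated 24 h at 37 °C. Loaded 1 h at 37 °C with Calcium 5 dye in HBSS buffer with 20 mM HEPES, 1% BSA, 10 μM probenecid, 1% DMSO final. Stimulated with compounds at various concentrations; fluorescence read on FLIPR Tetra. Duplicate, 2−3 runs.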

A short description of series [6]: AUC in CD-1 mouse plasma at 15 mg/kg, ip measured up to 24 hrs by LC-MS/MS analysis. The format is ADME, organism-based. Also on record: route intraperitoneal, dose 15 mg/kg, time <=24. The procedure, abridged: (§2)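 Male CD-1 mice, about 10 weeks old, acclimated 72 h. Single 15 mg/kg IP dose formulated in modified citrate buffer (pH 6). Animals sacrificed at 0.5, 1, 2, 4, 8 and 24 h to collect plasma and brain samples. Cmax, AUC_all, CL and T1/2 determined.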

A short description of series [7]: Kinetic solubility of the compound in pH 7.4 PBS buffer measured after 2 hrs by LC-MS/MS analysis. The series is classed as physicochemical. The conditions noted are these: read-out: Kinetic_solubility. A digest of the protocol: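 20 mM DMSO stock diluted into PBS pH 7.4 to a targeted 400 μM. Agitated 2 h at room temperature, filtered through 1 μm glass fiber, and eluate diluted 400-fold in acetonitrile/water (1:1) for analysis.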

Series [8] can be described thus: Protein binding in human plasma at 10 uM measured after 4 hrs by LC-MS/MS analysis. The series is classed as ADME, cell-free. The conditions noted are these: read-out: PPB (converted). A digest of the protocol: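 Human plasma spiked at 10 μM, dialyzed against phosphate/NaCl buffer by rapid equilibrium dialysis for 4 h at 37 °C with shaking at 100 rpm. Samples matrix-matched, protein precipitated with cold acetonitrile/formic acid, and analyzed by LC−MS/MS. Three independent samples.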

A short description of series [9]: Clearance in CD-1 mouse plasma at 15 mg/kg, ip measured up to 24 hrs by LC-MS/MS analysis. The format is ADME, organism-based. A digest of the protocol:
as §2

The next series has as its target hERG (KCNH2) (Homo sapiens, UniProt Q12809). As to the kind of experiment: Displacement of [3H]astemizole from human ERG at 10 uM measured after 60 mins by scintillation counter method relative to control. The conditions noted are these: probe [3H]astemizole. The procedure, abridged: (§3)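 Competition binding using 4 μg hERG-expressing membranes with ~3 nM [3H]astemizole for 60 min in pH 7.4 HEPES buffer with 0.1% BSA. Terminated by filtration onto polyethyleneimine-soaked GF/B filters, washed with ice-cold buffer, and counted with scintillant. At least two runs in duplicate.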

In series [10] the target is Voltage-gated inwardly rectifying potassium channel KCNH2 (Homo sapiens, UniProt Q12809). As to the kind of experiment: Displacement of [3H]astemizole from human ERG at 10 uM measured after 60 mins by scintillation counter method. The note with it: 1 h. The procedure, abridged:
as §3

Series [11] is described as follows: Cmax in CD-1 mouse brain at 15 mg/kg, ip measured up to 24 hrs by LC-MS/MS analysis. The format is ADME, organism-based. Also noted: route intraperitoneal, dose 15 mg/kg, time <=24. A digest of the protocol:
as §2

Series [12] in a line: Cmax in CD-1 mouse plasma at 15 mg/kg, ip measured up to 24 hrs by LC-MS/MS analysis. The format is ADME, organism-based. Also on record: route intraperitoneal, dose 15 mg/kg, time <=24. A digest of the protocol:
as §2

Series [13] can be described thus: Half life in CD-1 mouse plasma at 15 mg/kg, ip measured up to 24 hrs by LC-MS/MS analysis. The format is ADME, organism-based. A digest of the protocol:
as §2

Series [14] can be described thus: Half life in CD-1 mouse brain at 15 mg/kg, ip measured up to 24 hrs by LC-MS/MS analysis. The format is ADME, organism-based. A digest of the protocol: as §2
Series [15] concerns the target T3, Type-1 angiotensin II receptor (Homo sapiens, UniProt P30556).
T3 sequence (P30556 whole entry): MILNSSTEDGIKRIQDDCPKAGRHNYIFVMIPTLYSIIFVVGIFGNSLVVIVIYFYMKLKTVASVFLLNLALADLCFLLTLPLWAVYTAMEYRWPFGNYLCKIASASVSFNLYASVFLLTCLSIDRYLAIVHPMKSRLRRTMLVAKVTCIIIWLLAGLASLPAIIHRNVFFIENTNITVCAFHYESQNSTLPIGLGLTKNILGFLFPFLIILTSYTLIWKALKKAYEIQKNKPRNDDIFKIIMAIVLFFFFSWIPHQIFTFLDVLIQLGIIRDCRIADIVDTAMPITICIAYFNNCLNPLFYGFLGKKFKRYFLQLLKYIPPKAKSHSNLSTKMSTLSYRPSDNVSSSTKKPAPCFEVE
The experiment in a line: Agonist activity at Galphaq16-fused human AGTR1 expressed in CHO cells assessed as stimulation of Ca2+ mobilization incubated for 1 hr by Calcium 5-dye based fluorescence based assay. The series is classed as functional, cell-based. A digest of the protocol:
as §1

Series [16] can be described thus: AUC in CD-1 mouse brain at 15 mg/kg, ip measured up to 24 hrs by LC-MS/MS analysis. The series is classed as ADME, organism-based. Also noted: route intraperitoneal, dose 15 mg/kg, time <=24. The procedure, abridged:
as §2

Bounds are passed on as bounds.

Sequence of hERG (KCNH2) (Q12809 whole entry): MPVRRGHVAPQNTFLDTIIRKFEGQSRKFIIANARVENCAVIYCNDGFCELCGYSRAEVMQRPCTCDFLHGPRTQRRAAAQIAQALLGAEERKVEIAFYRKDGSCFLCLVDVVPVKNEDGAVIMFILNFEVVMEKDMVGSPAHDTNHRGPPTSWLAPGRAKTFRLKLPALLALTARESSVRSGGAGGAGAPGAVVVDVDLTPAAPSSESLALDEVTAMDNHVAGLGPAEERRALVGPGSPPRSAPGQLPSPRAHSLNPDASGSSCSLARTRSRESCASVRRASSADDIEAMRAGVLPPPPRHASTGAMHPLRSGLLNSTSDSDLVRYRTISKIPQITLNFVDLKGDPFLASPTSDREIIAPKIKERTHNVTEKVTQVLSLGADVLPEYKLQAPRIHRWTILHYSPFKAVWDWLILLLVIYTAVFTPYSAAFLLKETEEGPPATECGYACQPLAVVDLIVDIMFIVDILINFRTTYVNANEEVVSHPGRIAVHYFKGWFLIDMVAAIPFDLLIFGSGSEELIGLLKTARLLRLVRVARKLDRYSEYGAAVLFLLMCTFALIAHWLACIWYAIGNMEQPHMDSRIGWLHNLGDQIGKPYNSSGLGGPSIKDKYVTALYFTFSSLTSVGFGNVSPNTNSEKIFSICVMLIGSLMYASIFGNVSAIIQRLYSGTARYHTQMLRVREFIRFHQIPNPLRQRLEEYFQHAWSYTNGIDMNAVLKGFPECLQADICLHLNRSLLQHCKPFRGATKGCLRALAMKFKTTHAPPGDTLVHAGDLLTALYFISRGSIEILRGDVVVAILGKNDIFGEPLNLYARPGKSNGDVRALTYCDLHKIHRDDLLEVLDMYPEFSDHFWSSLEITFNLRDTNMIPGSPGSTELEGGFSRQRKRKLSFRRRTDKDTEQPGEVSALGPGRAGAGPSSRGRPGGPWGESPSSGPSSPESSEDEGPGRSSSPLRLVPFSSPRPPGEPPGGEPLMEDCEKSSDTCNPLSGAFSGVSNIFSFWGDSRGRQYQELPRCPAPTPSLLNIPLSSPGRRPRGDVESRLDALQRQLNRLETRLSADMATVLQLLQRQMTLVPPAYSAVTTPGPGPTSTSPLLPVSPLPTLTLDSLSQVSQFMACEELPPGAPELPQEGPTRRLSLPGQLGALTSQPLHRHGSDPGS
Sequence of Voltage-gated inwardly rectifying potassium channel KCNH2 (Q12809 whole entry): as above

Regarding `COc1cccc(OC)c1-c1cc(C(=O)N[C@@H](CCN2C(C)CCCC2C)CC(=O)NC2CCC2)nn1C1CCCC1.Cl` (some centres undefined), the half-life (commonly the time in which the quantity being followed falls by half) at 1 µM in [1] was found to be 52 min. Also, the EC50 (as a rule, the midpoint of the concentration-response curve) is 33 nM at Apelin receptor [2] and 459 nM at Apelin receptor [4]. The CLint scaled at 1 µM in series [3] was determined as 23.9 mL/min/kg.

As to `COc1cccc(OC)c1-c1cc(C(=O)N[C@@H](CCN2CCCCCC2)CC(=O)NC2CCC2)nn1C1CCCC1.Cl`, in series [1], the half-life at 1 µM is 38 min. Also, the results for the half-maximal effective concentration (EC50) on Apelin receptor [2] and on Apelin receptor [4] were 8 nM and 159 nM, respectively. The CLint scaled at 1 µM in series [3] was determined as 32.4 mL/min/kg.

For the compound `COc1cccc(OC)c1-c1cc(C(=O)N[C@@H](CCN2CCCCC2)CC(=O)Nc2nnn[nH]2)nn1C1CCCC1`, in series [1], the half-life at 1 µM was determined as 24.2 min. For the same compound, the CLint scaled at 1 µM in [3] was 25.8 mL/min/kg.

Take `COc1cccc(OC)c1-c1cc(C(=O)N[C@@H](CCN2CCCCC2)CC(=O)N(C)C2CCC2)nn1C1CCCC1`: the half-life at 1 µM in series [1] came to 37 min. Also, the EC50 amounted to 105 nM on Apelin receptor [2] and 326 nM on Apelin receptor [4]. Besides, the CLint scaled at 1 µM in series [3] came out at 33.3 mL/min/kg.

With `COc1cccc(OC)c1-c1cc(C(=O)N[C@@H](CCN2CCCCC2)CC(=O)N(C)c2nccs2)nn1C1CCCC1`, in series [1], the half-life at 1 µM stood at 37 min. Besides, the EC50 at Apelin receptor [2] amounted to 5 nM; on Apelin receptor [4] it was 14 nM. The CLint scaled at 1 µM in series [3] amounted to 33.4 mL/min/kg.

On to `COCCN(C)C(=O)C[C@H](CCN1CCCCC1)NC(=O)c1cc(-c2c(OC)cccc2OC)n(C2CCCC2)n1`, for which the EC50 at Apelin receptor [2] was 2410 nM; at Apelin receptor [4], more than 10000 nM.

Take `COc1cccc(OC)c1-c1cc(C(=O)N[C@@H](CCN2CCCCC2)CC(=O)NC2CC(F)(F)C2)nn1C1CCCC1`: in [1], the half-life at 1 µM was determined as 38 min. The CLint scaled at 1 µM in [3] turned out to be 32.4 mL/min/kg.

As for `COc1cccc(OC)c1-c1cc(C(=O)N[C@@H](CCN2CCOCC2)CC(=O)NC2CCC2)nn1C1CCCC1.Cl`, the half-life at 1 µM in [1] amounted to 17 min. Besides, the EC50 came to 237 nM on Apelin receptor [2] and 1350 nM on Apelin receptor [4]. Moreover, the CLint scaled at 1 µM in series [3] came out at 73.1 mL/min/kg.

For the compound `COc1cccc(OC)c1-c1cc(C(=O)N[C@@H](CCN2CCCCC2)CC(=O)Nc2nccs2)nn1C1CCCC1`, the half-life at 1 µM in [1] is 27 min. Also, the EC50 at Apelin receptor [2] stood at 1 nM. For the same compound, the CLint scaled at 1 µM in [3] stood at 46.7 mL/min/kg.

Regarding `COc1cccc(OC)c1-c1cc(C(=O)N[C@@H](CCN2CCCCC2)CC(=O)NC2CCC2)nn1C1CCCC1.Cl`, the EC50 is 22 nM at Apelin receptor [5] and more than 10000 nM in [15]. Further, the AUC (usually concentration integrated over time) at 24 h was 3000 ng·h/mL in series [6] and 1080 ng·h/mL in series [16]. The half-life at 1 µM in series [1] is 62 min. Further, the solubility kinetic at 2 h in [7] is 192 µM. Moreover, in series [8], the fraction unbound at 4 h, 10 µM is 0.09. Also, the CL/F (in general, clearance divided by bioavailability, as obtained after extravascular dosing) in [9] stood at 83 mL/min/kg. Besides, on hERG (KCNH2), the inhibition (in general, the percentage by which the read-out fell short of the control) at 1 h, 10 µM was less than 50%. Further, in series [10], the “inhibition (INH)” value is listed as “Not Active”. Also, the Cmax (in general, the highest concentration seen after dosing) was found to be 103 ng/mL in series [11] and 1580 ng/mL in series [12]. The CLint scaled at 1 µM in series [3] was determined as 20 mL/min/kg. For the same compound, the half-life in series [13] was 162 min; in [14], 804 min.

`COc1cccc(OC)c1-c1cc(C(=O)N[C@@H](CCN2CCCCC2)Cc2nnc[nH]2)nn1C1CCCC1`: in [1], the half-life at 1 µM is 33 min. Further, the EC50 stood at 134 nM at Apelin receptor [2] and 523 nM on Apelin receptor [4]. The CLint scaled at 1 µM in [3] worked out at 37.8 mL/min/kg.

As for `CC(C)NCC(O)COc1cccc2ccccc12` (centres undefined) [PROPRANOLOL], the fraction unbound at 4 h, 10 µM in series [8] was 0.39.

For the origin of these results see ChEMBL document CHEMBL4823248, “Pyrazole Agonist of the Apelin Receptor Improves Symptoms of Metabolic Syndrome in Mice” (J Med Chem, 2021).
